Activity calls are given as the source filed them. No cut-off for these calls is given here.
Experiments:
[1] = target: T1, Neuronal acetylcholine receptor; alpha4/beta2 (Homo sapiens, UniProt P17787+P43681); test: Activation of human alpha4beta2 nAChR assessed as potentiation of submaximal response to nicotine induced current
Summary of the method: (§1)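 Fluorescence-based functional assay; compounds first screened at 10 µM for increase of the fluorescent response to an EC₁₂ concentration of nicotine, actives then run dose–response; EC₅₀ and peak response recorded, efficacy expressed as % of maximal nicotine response; average of n ≥ 2.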

[2] = Plasma concentration in Sprague-Dawley rat at 5 mg/kg, ip after 1 hr; type: ADME, organism-based; parameters: dose 5 mg/kg, route intraperitoneal
Summary of the method: (§2)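 Rats dosed ip at 5 mg/kg in DMSO; sacrificed at 1 h; plasma, brain and CSF collected and drug concentrations measured.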

[3] = Drug level in Sprague-Dawley rat brain at 5 mg/kg, ip after 1 hr; type: ADME, organism-based; parameters: dose 5 mg/kg, route intraperitoneal; conditions: read-out: Drug uptake; summary of the method: as §2
[4] = target: Neuronal acetylcholine receptor; alpha4/beta2 (Rattus norvegicus) (UniProt P09483+P12390); test: Activation of rat alpha4beta2 nAChR expressed in HEK293 cells assessed as potentiation of acetylcholine-induced current by whole cell patch clamp; type: cell-based
Summary of the method: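 Whole-cell patch-clamp with fast-flow perfusion under physiological ionic conditions; acetylcholine as agonist, holding potential −80 mV; compound also applied alone to check for evoked inward currents.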

[5] = target: Neuronal acetylcholine receptor subunit alpha-7 (Homo sapiens, UniProt P36544); test: Activation of human alpha7 nAChR assessed as potentiation of submaximal response to nicotine induced current
[6] = target: T1, Neuronal acetylcholine receptor; alpha4/beta2; test: Displacement of [3H]cytisine from human alpha4beta2 nAChR at =>30 uM; type: protein-complex assay
[7] = target: Neuronal acetylcholine receptor; alpha4/beta2 (Rattus norvegicus, UniProt P09483+P12390); test: Activation of rat alpha4beta2 nAChR by fluorescence assay; type: protein-complex assay
[8] = Drug level in Sprague-Dawley rat CSF at 5 mg/kg, ip after 1 hr; type: ADME, organism-based, Cerebrospinal fluid; parameters: dose 5 mg/kg, route intraperitoneal; conditions: read-out: Drug uptake; summary of the method: as §2
[9] = target: T1, Neuronal acetylcholine receptor; alpha4/beta2; test: Activation of human alpha4beta2 nAChR assessed as potentiation of submaximal response to […] relative to maximal nicotine response; type: protein-complex assay; summary of the method: as §1
MDR1 = test: Permeability efflux ratio in MDR1 expressing pig LLC-PK1 cells; type: ADME, cell-based, Sus scrofa
[10] = target: Neuronal acetylcholine receptor; alpha3/beta4 (Homo sapiens, UniProt P30926+P32297); test: Activation of human alpha3beta4 nAChR assessed as potentiation of submaximal response to nicotine induced current; type: protein-complex assay; summary of the method: as §1
[11] = target: Neuronal acetylcholine receptor; alpha3/beta2 (Homo sapiens, UniProt P17787+P32297); test: Activation of human alpha3beta2 nAChR assessed as potentiation of submaximal response to nicotine induced current; summary of the method: as §1
Sequence of Neuronal acetylcholine receptor; alpha3/beta2 (P17787 whole entry): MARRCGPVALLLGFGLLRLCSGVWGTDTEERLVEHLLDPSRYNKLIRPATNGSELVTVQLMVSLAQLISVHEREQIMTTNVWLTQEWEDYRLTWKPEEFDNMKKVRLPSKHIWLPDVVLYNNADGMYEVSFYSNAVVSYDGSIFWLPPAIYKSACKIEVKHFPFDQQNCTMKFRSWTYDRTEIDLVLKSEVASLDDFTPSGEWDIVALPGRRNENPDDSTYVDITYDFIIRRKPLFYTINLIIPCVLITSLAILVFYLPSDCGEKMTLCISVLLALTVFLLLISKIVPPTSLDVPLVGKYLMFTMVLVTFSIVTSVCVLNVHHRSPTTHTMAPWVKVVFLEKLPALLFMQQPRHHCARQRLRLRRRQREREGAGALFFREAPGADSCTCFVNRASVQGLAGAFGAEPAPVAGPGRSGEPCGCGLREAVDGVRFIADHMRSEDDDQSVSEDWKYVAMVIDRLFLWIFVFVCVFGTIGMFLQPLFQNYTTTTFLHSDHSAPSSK
Sequence of Neuronal acetylcholine receptor; alpha3/beta2 (P32297 whole entry): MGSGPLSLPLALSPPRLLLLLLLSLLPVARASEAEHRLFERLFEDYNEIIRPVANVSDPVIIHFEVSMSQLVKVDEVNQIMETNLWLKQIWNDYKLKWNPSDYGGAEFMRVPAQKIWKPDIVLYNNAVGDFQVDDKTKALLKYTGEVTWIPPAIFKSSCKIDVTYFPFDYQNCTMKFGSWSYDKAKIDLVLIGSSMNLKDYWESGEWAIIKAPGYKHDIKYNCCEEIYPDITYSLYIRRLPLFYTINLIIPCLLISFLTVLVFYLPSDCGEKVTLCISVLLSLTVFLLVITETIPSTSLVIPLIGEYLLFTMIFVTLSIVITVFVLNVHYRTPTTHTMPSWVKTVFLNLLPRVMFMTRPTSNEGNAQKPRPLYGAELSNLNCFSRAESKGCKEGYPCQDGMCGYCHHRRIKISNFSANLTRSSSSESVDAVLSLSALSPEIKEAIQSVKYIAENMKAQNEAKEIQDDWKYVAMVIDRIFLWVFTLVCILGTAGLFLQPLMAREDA

T1 sequence (P17787 whole entry): as the sequence (P17787 whole entry) above
T1 sequence (P43681 whole entry): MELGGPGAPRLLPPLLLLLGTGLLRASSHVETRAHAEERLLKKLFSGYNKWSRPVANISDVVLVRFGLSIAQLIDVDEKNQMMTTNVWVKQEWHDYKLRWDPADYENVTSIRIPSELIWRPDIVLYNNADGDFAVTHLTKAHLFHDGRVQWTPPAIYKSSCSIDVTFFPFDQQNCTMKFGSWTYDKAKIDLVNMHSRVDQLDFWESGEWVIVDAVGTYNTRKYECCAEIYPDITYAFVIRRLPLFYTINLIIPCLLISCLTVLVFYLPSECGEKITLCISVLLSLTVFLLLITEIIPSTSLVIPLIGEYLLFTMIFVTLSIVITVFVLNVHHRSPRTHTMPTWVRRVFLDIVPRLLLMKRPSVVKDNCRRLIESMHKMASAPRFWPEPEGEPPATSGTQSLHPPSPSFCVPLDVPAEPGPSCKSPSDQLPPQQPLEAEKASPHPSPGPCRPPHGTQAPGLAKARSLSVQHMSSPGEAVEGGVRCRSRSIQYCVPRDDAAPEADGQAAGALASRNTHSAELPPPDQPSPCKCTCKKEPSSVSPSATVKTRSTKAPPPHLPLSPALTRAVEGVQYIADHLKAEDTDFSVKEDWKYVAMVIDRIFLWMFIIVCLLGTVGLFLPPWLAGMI
Sequence of Neuronal acetylcholine receptor; alpha3/beta4 (P30926 whole entry): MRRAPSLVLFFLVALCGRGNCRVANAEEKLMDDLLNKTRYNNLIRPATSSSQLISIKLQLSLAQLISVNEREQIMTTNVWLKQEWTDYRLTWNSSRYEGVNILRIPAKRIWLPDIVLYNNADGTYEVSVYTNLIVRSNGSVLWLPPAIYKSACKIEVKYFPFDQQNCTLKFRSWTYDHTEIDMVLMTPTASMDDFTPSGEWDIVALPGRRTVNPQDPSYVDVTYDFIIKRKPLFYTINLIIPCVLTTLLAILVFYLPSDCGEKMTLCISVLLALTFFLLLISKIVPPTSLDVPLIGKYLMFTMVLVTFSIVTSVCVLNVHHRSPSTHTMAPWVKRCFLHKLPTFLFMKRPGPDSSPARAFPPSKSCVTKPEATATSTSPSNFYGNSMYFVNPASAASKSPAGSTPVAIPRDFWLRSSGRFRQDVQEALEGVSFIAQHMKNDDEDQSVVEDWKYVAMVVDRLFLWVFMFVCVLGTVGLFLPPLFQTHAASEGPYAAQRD
Sequence of Neuronal acetylcholine receptor; alpha3/beta4 (P32297 whole entry): as the sequence (P32297 whole entry) above
Sequence of Neuronal acetylcholine receptor subunit alpha-7 (P36544 whole entry): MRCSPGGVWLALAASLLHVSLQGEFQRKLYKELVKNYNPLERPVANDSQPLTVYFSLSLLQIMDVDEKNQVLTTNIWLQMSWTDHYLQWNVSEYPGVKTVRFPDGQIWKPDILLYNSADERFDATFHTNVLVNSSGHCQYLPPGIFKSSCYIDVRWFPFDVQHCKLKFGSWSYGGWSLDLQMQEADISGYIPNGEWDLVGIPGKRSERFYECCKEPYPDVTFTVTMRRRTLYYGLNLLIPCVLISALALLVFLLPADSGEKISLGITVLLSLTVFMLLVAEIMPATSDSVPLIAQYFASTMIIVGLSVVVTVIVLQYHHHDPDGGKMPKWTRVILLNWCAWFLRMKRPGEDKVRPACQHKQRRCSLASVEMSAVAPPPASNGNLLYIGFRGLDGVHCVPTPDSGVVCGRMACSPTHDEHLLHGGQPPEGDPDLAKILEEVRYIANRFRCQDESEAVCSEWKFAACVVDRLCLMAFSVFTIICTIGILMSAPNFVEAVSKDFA
Sequence of Neuronal acetylcholine receptor; alpha4/beta2 (Rattus norvegicus, UniProt P09483+P12390) (P09483 whole entry): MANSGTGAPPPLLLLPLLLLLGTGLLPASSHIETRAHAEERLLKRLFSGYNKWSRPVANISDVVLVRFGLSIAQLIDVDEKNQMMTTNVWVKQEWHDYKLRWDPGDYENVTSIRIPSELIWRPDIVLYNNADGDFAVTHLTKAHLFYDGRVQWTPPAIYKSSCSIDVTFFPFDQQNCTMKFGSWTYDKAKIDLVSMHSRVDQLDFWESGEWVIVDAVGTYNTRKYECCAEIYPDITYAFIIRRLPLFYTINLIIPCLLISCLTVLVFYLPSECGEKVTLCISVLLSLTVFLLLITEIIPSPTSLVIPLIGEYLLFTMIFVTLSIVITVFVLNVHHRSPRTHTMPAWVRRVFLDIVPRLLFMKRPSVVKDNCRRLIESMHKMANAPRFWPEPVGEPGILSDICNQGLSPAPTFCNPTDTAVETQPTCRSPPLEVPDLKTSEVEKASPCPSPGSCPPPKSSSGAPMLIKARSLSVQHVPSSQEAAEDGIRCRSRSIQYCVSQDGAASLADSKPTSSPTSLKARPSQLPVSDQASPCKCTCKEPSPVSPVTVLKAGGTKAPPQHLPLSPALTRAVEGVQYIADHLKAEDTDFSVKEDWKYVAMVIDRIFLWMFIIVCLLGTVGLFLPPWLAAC
Sequence of Neuronal acetylcholine receptor; alpha4/beta2 (Rattus norvegicus, UniProt P09483+P12390) (P12390 whole entry): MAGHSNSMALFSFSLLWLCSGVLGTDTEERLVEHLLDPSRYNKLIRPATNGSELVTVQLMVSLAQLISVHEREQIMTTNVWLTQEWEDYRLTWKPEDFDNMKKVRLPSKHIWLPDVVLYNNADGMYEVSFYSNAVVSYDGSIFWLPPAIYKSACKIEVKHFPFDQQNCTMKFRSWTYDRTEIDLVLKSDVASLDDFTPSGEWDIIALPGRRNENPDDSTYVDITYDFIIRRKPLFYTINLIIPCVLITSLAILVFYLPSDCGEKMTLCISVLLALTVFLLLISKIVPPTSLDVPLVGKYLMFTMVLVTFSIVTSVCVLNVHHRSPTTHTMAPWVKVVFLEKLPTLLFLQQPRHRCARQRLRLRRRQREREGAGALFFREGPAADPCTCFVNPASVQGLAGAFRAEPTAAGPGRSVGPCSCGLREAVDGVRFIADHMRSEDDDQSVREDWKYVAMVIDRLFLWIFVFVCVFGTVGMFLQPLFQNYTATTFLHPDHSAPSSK

| EC50 [1] [nM] | Efficacy [9] [%] | SMILES | other results |
| --- | --- | --- | --- |
| 18 | 71 | Cc1c(-c2cc(-c3ccccc3Cl)no2)cnn1C1CCNCC1 | concentration at 1 h [2]: 610 nM; concentration at 1 h [3]: 5200 nM; Activity [4]: Active; EC50 [5]: > 100000 nM; Activity [6]: inactive; EC50 [7]: 20 nM; concentration at 1 h [8]: 130 nM |
| 48 | 60 | Fc1cccc(Cl)c1-c1cc(-c2cnn(C3CCNCC3)c2)on1 |  |
| > 100000 |  | c1ccc(-c2cc(-c3cnn(C4CCNCC4)c3)on2)cc1 |  |
| 3 | 74 | CCn1c(-c2cc(-c3c(F)cccc3Cl)no2)cnc1C1(F)CCNCC1 | concentration at 1 h [2]: 600 nM; efflux ratio (MDR1): 1; concentration at 1 h [3]: 6500 nM; concentration at 1 h [8]: 29 nM |
| 230 | 47 | Fc1cccc(-c2cc(-c3cnn(C4CCNCC4)c3)on2)c1Cl |  |
| 3 | 87 | CCn1c(-c2cc(-c3c(F)cccc3Cl)no2)cnc1C1CCNCC1 | efflux ratio (MDR1): > 10 |
| 1300 | 19 | Cc1cc(-c2cnn(C3CCNCC3)c2)on1 |  |
| 1200 | 31 | Cc1c(-c2cc(-c3ccccc3)no2)cnn1C1CCNCC1 |  |
| 270 | 29 | Fc1ccc(Cl)c(-c2cc(-c3cnn(C4CCNCC4)c3)on2)c1 |  |
| 34 | 68 | Cn1c(-c2cc(-c3c(F)cccc3Cl)no2)cnc1C1(F)CCNCC1 | efflux ratio (MDR1): 1 |
| 6 | 66 | Cc1c(-c2cc(-c3c(F)cccc3Cl)no2)cnn1C1CCNCC1 |  |
| 410 | 73 | Clc1cccc(Cl)c1-c1cc(-c2cnn(C3CCNCC3)c2)on1 |  |
| 350 | 41 | CN(Cc1cc(-c2ccccc2Cl)no1)C(=O)C1CCNCC1 | EC50 [10]: > 100000 nM; EC50 [11]: > 100000 nM |
| 120 | 38 | Clc1ccccc1-c1cc(-c2cnn(C3CCNCC3)c2)on1 | EC50 [10]: > 100000 nM; EC50 [11]: > 100000 nM |
| 200 | 50 | Clc1cnccc1-c1cc(-c2cnn(C3CCNCC3)c2)on1 |  |
| 33 | 63 | Clc1ccccc1-c1cc(-c2cnc(C3CCNCC3)s2)on1 | concentration at 1 h [2]: 300 nM; concentration at 1 h [3]: 8500 nM; concentration at 1 h [8]: 21 nM |
| 220 | 56 | Fc1ccc(-c2cc(-c3cnn(C4CCNCC4)c3)on2)c(Cl)c1 |  |
| 130 | 42 | Clc1sccc1-c1cc(-c2cnn(C3CCNCC3)c2)on1 |  |
| 4600 | 16 | c1nn(C2CCNCC2)cc1-c1cc(C2CCCCC2)no1 |  |
| 12 | 71 | Cn1c(-c2cc(-c3c(F)cccc3Cl)no2)cnc1C1CCNCC1 | efflux ratio (MDR1): > 10 |

From ChEMBL document CHEMBL1141716, “Discovery and optimization of substituted piperidines as potent, selective, CNS-penetrant alpha4beta2 nicotinic acetylcholine receptor potentiators” (Bioorg Med Chem Lett, 2008)
